Test results taken from paper PMC10173165 (Journal of Advanced Research, 2022).
Numbering of substitutions follows the chain as printed. Names and notes keep the numbering of the source. Each block holds one molecule with its values, some of them ahead of it. Ends that are not written are not given here.

Legend:
NCI-N87 xenograft = experiment: NCI-N87 tumor xenograft with IHC; assay type: in vivo, athymic nude mice
How it was run: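 Female athymic nude mice (5 weeks old) received 5 × 10^6 NCI-N87 cells s.c. in PBS into the right flank and were randomised at 90–100 mm3 (n = 5/group). Dosing was 4 mg/kg i.v. in DMAC/Tween80/saline (5:10:85), six times at 3-day intervals. Caliper volume (L × W2)/2 was followed to day 28. Paraffin tumour sections were stained for HER2 and Ki-67 (DAB), with IHC score = intensity × fraction (0–300) over 10 fields per sample.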

[1] = Intravenous and oral pharmacokinetic profile; assay type: in vivo, ICR mice; details: male, ICR, mouse, plasma
[2] = Genotoxicity safety assessment
[3] = molecular target: T1, (His)6-MED23_391–582 / FITC-ELF3_129–145 (Homo sapiens, UniProt Q9ULK4); experiment: Fluorescence polarization assay; assay type: binding; details: negative control
T1 sequence (Q9ULK4 391-582): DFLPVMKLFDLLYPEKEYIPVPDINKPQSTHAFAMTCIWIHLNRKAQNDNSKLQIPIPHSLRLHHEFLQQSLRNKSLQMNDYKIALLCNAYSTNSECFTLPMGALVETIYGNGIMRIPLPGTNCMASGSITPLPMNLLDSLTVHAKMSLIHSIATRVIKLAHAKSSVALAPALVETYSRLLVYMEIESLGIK

Nluc-ELF3^WT = molecular target: T2, Nluc-ELF3^WT (human, UniProt P78545-1 1-371); experiment: split reporter
T2 sequence: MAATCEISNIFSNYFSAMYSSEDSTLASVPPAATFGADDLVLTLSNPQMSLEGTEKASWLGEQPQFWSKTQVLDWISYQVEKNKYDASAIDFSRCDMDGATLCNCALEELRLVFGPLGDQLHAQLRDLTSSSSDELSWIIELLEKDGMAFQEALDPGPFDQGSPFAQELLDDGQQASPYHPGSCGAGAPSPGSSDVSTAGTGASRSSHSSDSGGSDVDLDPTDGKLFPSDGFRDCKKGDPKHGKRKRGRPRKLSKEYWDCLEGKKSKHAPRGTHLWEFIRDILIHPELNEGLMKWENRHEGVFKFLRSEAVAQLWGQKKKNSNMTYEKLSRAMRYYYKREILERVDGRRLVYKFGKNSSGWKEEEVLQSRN

(His)6-MED23_(391–582) = molecular target: T3, (His)6-MED23_(391–582) (human, UniProt Q9ULK4 391-582); experiment: fluorescence polarisation
T3 sequence: T1 sequence (Q9ULK4 391-582)

[4] = 4 mg/kg IV, compared to untreated control

B1: Cluc-MED23_(391-582)^WT (domain or fragment)
chain: T1 sequence (Q9ULK4 391-582)
fold change of luciferase activity relative to control (Nluc-ELF3^WT): 5.2 fold

B3: Cluc-MED23_(391-462) (domain or fragment)
chain: DFLPVMKLFDLLYPEKEYIPVPDINKPQSTHAFAMTCIWIHLNRKAQNDNSKLQIPIPHSLRLHHEFLQQSL
fold change of luciferase activity vs control (Nluc-ELF3^WT): 6 fold

The next lines start with results.

half-life ([1]; iv): 9.74 ± 2.76 h
bioavailability ([1]; po): 25.1%
half-life ([1]; po): 10.9 ± 11 h
Molecule: CC(=O)N1N=C(c2cccc(O)c2)CC1c1ccc(Cl)cc1 (stereo not drawn) [Compound 15]
Tumor growth (NCI-N87 xenograft; 4 mg/kg IV every 3 days): significant tumor growth retardation
Decrease in proliferation marker Ki67 (IHC) (NCI-N87 xenograft; [4]): 4.5 fold
Reduction of HER2 level in the tumor (IHC) (NCI-N87 xenograft; [4]): 1.8 fold
Genotoxicity [2]: no association of genotoxicity

Change of FP signal [3]: made no such changes
Molecule: COc1ccc(C2CC(c3ccccc3O)=NN2C(C)=O)c2ccccc12 (stereo not drawn) [Compound 18]

fold change of luciferase activity relative to control (Nluc-ELF3^WT): 4.8 fold
B2: Cluc-MED23_(391-582)^K397A (domain or fragment)
chain: T1 sequence (Q9ULK4 391-582) with K7A

binding result ((His)6-MED23_(391–582)): binds
Molecule: TSSSSDELSWIIELLEK (also: FITC label, position not given here) [FITC-labeled ELF3_(129–145) peptide]
